Assay results published in ChEMBL document CHEMBL1153079, “Synthesis and biological evaluation of 3',4',5'-trimethoxychalcone analogues as inhibitors of nitric oxide production and tumor cell proliferation” (Bioorg Med Chem, 2009).

Assays:
Assay type in all cases: functional, cell-based
COLO 205 = assay: Growth inhibition of human COLO205 cells after 48 hrs by MTT assay; settings: COLO 205, 48 h
Procedure, shortened: (§1)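 Cells were from ATCC and grown in RPMI-1640 with 10% fetal calf serum, antibiotics and L-glutamine. Growth was read by MTT after continuous compound exposure, against a DMSO vehicle control, up to a maximum of 100 µM. IC50 came from sigmoidal variable-slope dose–response curves. Triplicates were run in three independent experiments, reported as mean ± SD.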

HepG2 = assay: Growth inhibition of human HepG2 cells after 48 hrs by MTT assay; settings: HepG2, 48 h; procedure, shortened: as §1
[1] = tested on: Peritoneal macrophage cell; assay: Inhibition of nitric oxide production in LPS/IFN-gamma-stimulated BALB/c mouse peritoneal macrophages by Griess method
Procedure, shortened: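 Murine peritoneal macrophages were stimulated with LPS (E. coli 055:B5) plus recombinant IFN-γ, and NO in the medium was measured with Griess reagent. Cell viability under the same conditions was checked by MTT. IC50 came from sigmoidal variable-slope dose–response curves. Triplicates were repeated three times (n = 9), reported as mean ± SD.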

SMILES | IC50 (COLO 205) | IC50 (HepG2) | IC50 [1]
COc1cc(C(=O)/C=C/c2ccc(C=O)cc2)cc(OC)c1OC | 68.8 µM | > 100 µM | > 50 µM
COc1cc(C(=O)/C=C/c2ccc(O)c(O)c2)cc(OC)c1OC | 19.8 µM | 14.9 µM | 1.5 µM
COc1cc(/C=C/C(=O)c2cc(OC)c(OC)c(OC)c2)cc(OC)c1OC | 19.2 µM | 19.6 µM | 2.8 µM
COc1ccc(/C=C/C(=O)c2cc(OC)c(OC)c(OC)c2)cc1OC | > 100 µM | 20.3 µM | 4.5 µM
COc1cc(C(=O)/C=C/c2ccc(O)cc2)cc(OC)c1OC | 29.7 µM | 16 µM | 5 µM
COc1cccc(/C=C/C(=O)c2cc(OC)c(OC)c(OC)c2)c1 | 2.2 µM | 1.8 µM | 0.3 µM
COc1ccc(/C=C/C(=O)c2cc(OC)c(OC)c(OC)c2)cc1 | 46.4 µM | 49.5 µM | 7.6 µM
COc1cc(C(=O)/C=C/c2ccc(C)cc2)cc(OC)c1OC | 41.5 µM | 52 µM | 4.5 µM
COc1cc(C(=O)/C=C/c2ccc(N(C)C)cc2)cc(OC)c1OC | 75 µM | 30 µM | 27 µM
COc1cc(/C=C/C(=O)c2cc(OC)c(OC)c(OC)c2)ccc1O | > 100 µM | > 100 µM | 0.3 µM
COc1cc(C(=O)/C=C/c2cccc(O)c2)cc(OC)c1OC | 49 µM | 94 µM | 13.5 µM
COc1cccc(/C=C/C(=O)c2cc(OC)c(OC)c(OC)c2)c1O | 13 µM | 13.5 µM | 3 µM
COc1cc(C(=O)/C=C/c2ccccc2C=O)cc(OC)c1OC | 88 µM | > 100 µM | 27 µM
COc1cc(C(=O)/C=C/c2ccc([N+](=O)[O-])cc2)cc(OC)c1OC | 43 µM | > 100 µM | 30 µM
COc1ccc(/C=C/C(=O)c2cc(OC)c(OC)c(OC)c2)c(OC)c1 | 82.5 µM | > 100 µM | > 50 µM
COc1cc(C(=O)/C=C/c2cccc(C=O)c2)cc(OC)c1OC | 22.5 µM | > 100 µM | > 50 µM
COc1cccc(/C=C/C(=O)c2cc(OC)c(OC)c(OC)c2)c1OC | 13.2 µM | 11.5 µM | 2.4 µM
COc1cc(C(=O)/C=C/c2cc([N+](=O)[O-])ccc2O)cc(OC)c1OC | 76 µM | > 100 µM | 4.4 µM
COc1cc(OC)c(OC)cc1/C=C/C(=O)c1cc(OC)c(OC)c(OC)c1 | 18.6 µM | 16.1 µM | 4.6 µM
COc1cc(C(=O)/C=C/c2cc(O)ccc2O)cc(OC)c1OC | > 100 µM | > 100 µM | > 50 µM
COc1cc(C(=O)/C=C/c2ccc(Br)cc2)cc(OC)c1OC | 22.5 µM | 80 µM | 20 µM
COc1cc(C(=O)/C=C/c2ccc(F)cc2)cc(OC)c1OC | 25.7 µM | 22 µM | 17.6 µM
COc1ccc(/C=C/C(=O)c2cc(OC)c(OC)c(OC)c2)cc1O | 11.2 µM | 10.6 µM | 1.3 µM
